According to PubChem BioAssay:
Values without a mark were called inactive. Results filed as inconclusive are left out. Activity calls are given as the source filed them.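 Rule for the calls, unless noted: active = viability increase at or above a cutoff of the median across tested compounds plus 3 SD (cut at about 8.5% in these data, passing the limit was not always enough); inconclusive = some gains above the cutoff, reason not given; inactive = the rest.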

Assays:
[1] = S. cerevisiae growth inhibition in permissive medium (OD615), pilot counter-assay for S. cerevisiae lifespan shortening project, permissive growth control (AID 705;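 active = growth inhibition above 25% in both replicates, a cutoff set 3 SD above the mean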); conditions: OD615, 24 h, at 10 µM, active compounds read high
In short: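 Material: engineered DeaD yeast; compound dosing: one dose 10 µM, DMSO 0.25% final; measure: yeast growth inhibition indicated by reduced 24 h OD615; detection: OD615 turbidity read; incubation: cells pre-grown 4 h, then 24 h compound exposure, 30 °C humidified; medium: permissive synthetic complete medium with raffinose and galactose carbon sources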

[2] = S. cerevisiae growth inhibition in restrictive medium, OD615, pilot screen, restrictive growth control, yeast lifespan reduction project (AID 706;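 active = growth inhibition above a set limit, 3 SD over mean compound inhibition, in both replicates, cut at about 43% in these data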;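 note: modified DeaD lifespan yeast strain shifted to restrictive glucose medium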); conditions: OD615, 48 h, at 10 µM, active compounds read high
In short: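 material = engineered S. cerevisiae DeaD strain | medium = glucose-based CSMM-D restrictive medium | times = 4 h pre-incubation, 48 h exposure at 30 °C | technique = OD615 absorbance reading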

[3] = doxorubicin toxicity protection in MRP-1 cells – H69AR cells, CellTiter-Glo, duplicate, MRP-1 activator project, pilot screen (AID 807); conditions: H69AR viability with doxorubicin, CellTiter-Glo luminescence; at 10 µM; active compounds read high;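 note: compound pretreatment 18-22 h then 72 h combined with doxorubicin; 0% = doxorubicin alone and 100% = vehicle without doxorubicin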
[4] = viability of HCT116 without oncogenic beta-catenin – human colon tumor cells, pilot screen (AID 823;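 active = cell viability at or below a set limit in both duplicate runs, the limit being the all-compound median minus 4 SD, cut at about 23% in these data, passing the limit was not always enough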;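 note: 0% = wells killed by 20 µM Hyamine and 100% = untreated DMSO cell wells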); conditions: HCT116 beta-catenin knockout viability, CellTiter-Glo, 60 h; at 10 µM; active compounds read low
[5] = viability of PTEN-null HCT116 cells – cell-based, HCT116 clonal line, CellTiter-Glo, pilot screen (AID 824;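 active = viability at or below 27.92% in each of two runs, the all-compound median minus 4 SD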;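 note: 0% = 20 µM Hyamine control and 100% = vehicle cell control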); conditions: HCT116 PTEN-deleted viability, 60 h, at 10 µM, active compounds read low
[6] = RAM pathway blockade in budding yeast – dse1pr::URA3 reporter, 5-FOA selection, pilot screen (AID 869;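 active = inhibition over a set limit, the all-compound mean plus 3 SD, in both replicate runs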;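 note: 0% = DMSO wells with no growth and 100% = 10 µM 1-NA-PP1 with full growth; RAM network block rescues cells from 5-FOA so hits raise OD615 growth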); conditions: S. cerevisiae dse1pr::URA3 5-FOA growth, OD615, 2 d; at 10 µM; active compounds read high; strain carries analog-sensitive mutant Cbk1 kinase
[7] = RAM signaling pathway blockade in yeast – S. cerevisiae, Pdr1DBD-CYC8 efflux-inhibited sensitized strain, primary screen (AID 1298;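 active = RAM network inhibition above 8.4% in each of two replicates, 3 SD over the compound average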;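 note: 0% = DMSO untreated cells without growth and 100% = 10 µM 1-NA-PP1 full growth; higher means more yeast growth rescued from 5-FOA killing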); conditions: S. cerevisiae cbk1-as DSE1-URA3 strain, 5-FOA growth OD615, 2 d; at 50 µM; active compounds read high

| SMILES | growth inhibition [1] [%] | growth inhibition [2] | viability increase [3] [%] | viability [4] | viability [5] | inhibition [6] [%] | RAM network inhibition [7] [%] |
| --- | --- | --- | --- | --- | --- | --- | --- |
| COC(=O)C1=C(C)N2C(=O)CSC2=NC1c1ccc2c(c1)OCO2 (configuration not stated) | 5.86 | 53.2% (active) | 0.55 | 93.3% | 98.8% | 0.03 | 0.78 |
| Cc1cccc(CSc2nnc(Cn3c(=O)sc4ccccc43)n2C)c1 | -2.34 | 1.82% | -1.45 | 86.4% | 87.3% | -0.065 | 4.9 |
| O=S(=O)(NCCc1cn2ccccc2n1)c1ccc2c(c1)OCCO2 | -2.27 | -2.71% | -2.56 | 105% | 97% | 1.62 | 2.25 |
| COc1ccc(OCC(O)CN2CCCCC2)cc1 (configuration not stated) | -7.21 | -11.1% | -1.52 | 95% | 101% | 1.59 | 0.52 |
| O=c1cc(N2CCOCC2)[nH]c(=O)n1-c1ccc(Cl)cc1 | -5.36 | -6.01% | -1.67 | 105% | 97.2% | 1.17 | 1.09 |
| COC(=O)CSc1nc2ccccc2o1 | -7.46 | -18.7% | -1.43 | 97.8% | 96.3% | 1.3 | 1.45 |
| CCOc1cc(C(=O)NCCN2CCOCC2)cc(OCC)c1OCC | -5.59 | -3.11% | -3.76 | 91.3% | 96.4% | -0.045 | 2.61 |
| CCOC(=O)CNC(=O)CSc1nnc(Cn2c(=O)sc3ccccc32)n1C | -6.96 | 6.85% | -1.45 | 108% | 98% | 0.83 | 3.34 |
| c1ccc(Cn2ncc3ccccc32)cc1 | -3.05 | 4.4% | -1.05 | 94.8% | 98% | -0.165 | -0.97 |
| Cc1ccc(-n2nnc3c(=O)n(Cc4ccccc4C)cnc32)cc1 | -4.99 | -6.7% | -0.53 | 102% | 100% | 2.44 | 4.84 |
| CCOC(=O)N1CCC(NC(=O)c2ccc(CS(=O)(=O)c3ccccc3C)o2)CC1 | -9.38 | -19.7% | -0.86 | 106% | 98.5% | -0.185 | 7.2 |
| Cn1c(=O)c2c(SCC(=O)N3CCN(c4ccccc4)CC3)nc(C3CC3)nc2n(C)c1=O | 10.6 | -3.49% | -2.93 | 82.5% | 79.8% | 3.71 | 6.69 |
| COc1c(C)cc(Br)cc1C(=O)Nc1cccc(-c2nc3ncccc3o2)c1 | -0.485 | 15% | -4.84 | 55.6% | 46.5% | 2.24 | 7.82 |
| Cc1ccc(-n2nc(C)c3c(C)c(CCC(=O)NCc4ccco4)c(C)nc32)cc1 | -15 | -9.24% | -3.52 | 84.7% | 75.5% | 0.985 | 4.13 |
| C=C(C)CSc1nnc(-c2cccc(Cl)c2)n1N | 3.94 | 14.4% | 0.23 | 95.9% | 91.5% | 1.77 | -0.48 |
| N#Cc1ccc(NC(=O)Nc2ccc(Cl)cc2)cc1 | 3.13 | -4.69% | -7.91 | 6.71% (active) | 7.35% (active) | 1.34 | 1.44 |
| CC(=O)c1cccc(NC2c3ccccc3C(=O)N2Cc2ccc3c(c2)OCO3)c1 (configuration not stated) | -2.94 | 7.7% | -2.61 | 92.7% | 79.6% | 2.9 | 2.2 |
| O=C(CN1CCOCC1)Nc1cc(Cl)ccc1Cl | -13.4 | -2.5% | -2.37 | 92.6% | 101% | 2.6 | 1.66 |

| SMILES | growth inhibition [1] [%] | growth inhibition [2] | viability increase [3] [%] | viability [4] | viability [5] | inhibition [6] [%] | RAM network inhibition [7] [%] |
| --- | --- | --- | --- | --- | --- | --- | --- |
| O=C1Nc2ccccc2C(O)(C(=O)NCc2ccco2)N1c1ccc(Cl)cc1 (configuration not stated) | -7.58 | -16.5% | -4.11 | 98.6% | 94.5% | 1.98 | 4.83 |
| O=C(NCCOC(=O)c1ccc(C(=O)OCCNC(=O)c2ccccc2)o1)c1ccccc1 | 4.22 | 13.6% | 0.02 | 100% | 103% | 1.25 | 6.33 |
| O=C(O)CCc1ccc(-c2cccs2)n1-c1ccc(C(=O)O)cc1 | -3.21 | 3.42% | -0.51 | 98.7% | 93.5% | 2.39 | -0.68 |
| CCOC(=O)N1CCC(NC(=O)CN2C(=O)CSc3nc(C)cc(C)c32)CC1 | -8.91 | 6.29% | -0.46 | 109% | 97.7% | -0.65 | 0.43 |
| O=C(NCc1cccnc1)C1CC(=O)N(c2ccc(F)cc2)C1 (configuration not stated) | -18 | -11.7% | 1.27 | 93.8% | 101% | 0.485 | 2.83 |
| Cc1ccc2oc(=O)c3cc(C(=O)N4CCN(c5ncccn5)CC4)sc3c2c1 | -7.63 | -1.9% | -3.11 | 107% | 98.1% | 1.62 | 2.64 |
| Cc1oc(C(C)(C)C)cc1C(=O)Nc1ccc(C(=O)O)cc1 | 6.25 | -11.5% | 2.02 | 103% | 91% | 0.6 | -1.87 |
| O=C(CSc1ccc2nnc(-c3ccc(Cl)cc3)n2n1)N1CCN(c2ccccc2)CC1 | 20.5 | 63.7% (active) | -3.11 | 96.6% | 85.5% | -0.195 | 3.08 |
| Oc1c(C(c2ccccc2)N2CCN(Cc3ccccc3)CC2)sc2ncnn12 (configuration not stated) | -6.68 | -5.08% | 1.62 | 89.7% | 84.7% | 1.79 | 0.68 |
| NS(=O)(=O)c1ccc(S(=O)(=O)NCCc2ccccc2)cc1 | -4.76 | 8.78% | 0.73 | 93.3% | 94.9% | 1 | 3.88 |
| Cc1nccc2[nH]c(=O)c(C(=O)NC3CCN(Cc4ccccc4)CC3)cc12 | -0.105 | -8.34% | -3.81 | 104% | 93.9% | 1.82 | 7.9 |
| CCNC(=O)COc1ccc2ccccc2c1 | -2.77 | 3.62% | 0.99 | 97.4% | 99.6% | 1.06 | 1.53 |
| COc1ccc(CN2CCN(C(=O)c3ccco3)CC2)cc1OCc1ccccc1 | -9.2 | -18.8% | -2.34 | 88% | 83.3% | 0.95 | 2.98 |
| CC(=O)Nc1ccc(OCC=C(Cl)Cl)cc1 | 2.81 | 5.66% | 1.02 | 97.2% | 102% | 0.805 | 1.16 |
| Cn1nc(-c2ccc(Cl)cc2)c2cc(C(=O)NCc3ccco3)sc21 | -1.08 | -3.58% | -7.27 | 59.6% | 47% | 2.54 | 5.89 |
| O=C(O)C1CCCN1S(=O)(=O)c1cc(Cl)ccc1Cl (configuration not stated) | -3.73 | -6.05% | 1.55 | 92.5% | 102% | 0.535 | 4.12 |
| Nc1ccc2nc(-c3ccc(Cl)cc3)[nH]c2c1 | -13 | -10.7% | -8.6 | 73.4% | 75.3% | 0.935 | 4.58 |
| O=C(CCc1ccccc1)Nc1ccc(NC(=O)c2ccco2)cc1 | -5.04 | 0.64% | -1.63 | 103% | 93.7% | 1.44 | 2.56 |
